Data taken from ChEMBL document CHEMBL4513216, “Probing the Open Global Health Chemical Diversity Library for Multistage-Active Starting Points for Next-Generation Antimalarials” (ACS Infect Dis, 2020).

assay: Toxicity liver stage against HepG2, at 10uM; format: cell-based; set-up: test concentration 10 uM, cell line HepG2-A16-CD81EGFP; conditions: human, HepG2-A16-CD81EGFP cells; read-out: INHIBITION
Outline: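 Uninfected HepG2-A16-CD81EGFP cells, 3 × 10^3 per well, 1536-well, plated on prespotted compound at 10 μM final, parasite-free screening media added to match infected plates; puromycin 10 μM positive, DMSO 0.5% negative; run in parallel with 48 h PbLuc assay at 37 °C, 5% CO2; viability by CellTiter-Glo luminescence, normalized to controls.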

In order of falling cytotoxicity at 10 µM:
1. COc1cc(N2CCCC(CO)(Cc3ccccc3F)C2)ncn1 (configuration not stated)  45.7%
2. Cc1nc(-c2ccccc2C)n(CC(=O)NC(C)C2CC2)n1 (configuration not stated)  20.8%
3. Cc1nn(C)c2c(NCCCn3cccn3)nc(C3CC3)nc12  12.9%
4. O=C(O)[C@@H]1CCCN1c1nccc(Nc2ccccc2)n1  12.2%
5. Cc1cc(C(F)(F)F)nn1CC(C)C(=O)Nc1cccnc1 (configuration not stated)  11.5%
6. CS(=O)(=O)N1C[C@H]2CC[C@@H](C1)N(C(=O)Cn1nc3ccccc3n1)C2  10.8%
7. Cc1noc([C@@]23CCO[C@@H]2CCN(C(=O)c2cc(C)[nH]c2C)C3)n1  10.4%
8. COc1ccc(Cl)cc1C(=O)NCC1CCN(C(=O)c2ccoc2)CC1  10.1%
9. Cc1cc(Oc2ccccc2F)nc(C2CCCCN2)n1 (configuration not stated)  8.44%
10. C/C(NC(=O)c1ccccn1)=C1\C(=O)C[C@@H]2[C@H]1C2(C)C  7.66%
11. Cc1csc(CN2CC[C@H]3C(=O)N(c4cccnc4)CCO[C@H]3C2)n1  6.31%
12. Cc1ccccc1CN(CCN(C)C)Cc1ccc(S(C)(=O)=O)cc1  6.3%
13. Cc1cc(C(=O)N2CCC(N3CCNC3=O)CC2)nn1C(C)(C)C  5.56%
14. CCC(C)NS(=O)(=O)Cc1cccc(NC(=O)C(C)C)c1 (configuration not stated)  5.36%
15. Cc1nc(NCc2nccn2C)cc(C2COCCN2)n1 (configuration not stated)  5.32%
16. CC(C)NC(=O)N1CCOC2(CCCNC2)C1 (configuration not stated)  4.76%
17. CC(C)NC(=O)C1CN(C(=O)Nc2ccccc2)CC12CCOCC2 (configuration not stated)  4.58%
18. CC(C)(C)c1ccc(C(=O)C2CCCN(C(=O)CNS(C)(=O)=O)C2)cc1 (configuration not stated)  4.1%
19. O=C1CCC2(CCCN(C(=O)Cc3ccccn3)C2)N1 (configuration not stated)  4%
20. CC[C@@]1(O)CCN(C(=O)CN(C)Cc2ccc(F)cc2)C[C@H]1O  3.38%
21. Cc1cccc2c1ccn2CC(=O)NC[C@@H]1CCCN2CCCC[C@H]12  3.14%
22. COCCCn1ccc(NC2CCSCC2)n1  3.04%
23. CNS(=O)(=O)c1ccc(CNC(=O)C2CCCO2)cc1 (configuration not stated)  2.45%
24. CS(=O)(=O)CCOCCNc1ccc(C(F)(F)F)cc1C#N  2.31%
25. CC(C)N1CCCC2(CCN(Cc3noc(C4CCCC4)n3)C2)C1=O (configuration not stated)  2.24%
26. O=C1CCC2(CCOC2)CN1Cc1nc2ccc(Cl)cc2[nH]1 (configuration not stated)  1.9%
27. CN1C(=O)CC2(CCN(S(=O)(=O)c3cccs3)CC2)c2ccccc21  1.86%
28. CCc1ncc(C(=O)N2CCN(c3nc(C)cc(OC)n3)CC2)s1  1.1%
29. CC(c1nc(C2CC2)no1)N1CCc2c(ncn2C)C1 (configuration not stated)  1.09%
30. Cc1cc(NC(=O)CN2CCOC(CN(C)C)C2)n(C)n1 (configuration not stated)  0.894%
31. CN1C[C@@H](F)[C@@H](OCc2nc3ccccc3n2C)C1  0.876%
32. CN1C(=O)CC2(CCN(S(=O)(=O)N(C)C)CC2)c2ccccc21  0.688%
33. Cc1ccccc1C(=O)Nc1ccc([C@H]2OCC(=O)N(C)[C@@H]2CO)cc1  0.461%
34. Cc1cc(NC(=O)Cn2cnc(-c3cccs3)cc2=O)sn1  0.0962%
35. CCN1C[C@H]2CCN(C(C)=O)CC[C@H]2S1(=O)=O  0.0452%
36. O=C(CN1CCN(CC(O)C2CC2)CC1)NCc1ccc(F)cc1 (configuration not stated)  -0.084%
37. Cn1c(CN2CCCC2)nnc1C1CCCN(C(=O)N2CCOCC2)C1 (configuration not stated)  -0.193%
38. Cc1nc(-c2ccncc2)ncc1C(C)NC(=O)C1=NN(C)C(=O)CC1 (configuration not stated)  -0.205%
39. COc1ccc(CN2CC(n3cccn3)C2)cc1F  -0.483%
40. NC(=O)CN1CCC(OCc2ccc(Cl)c(Cl)c2)CC1  -0.497%
41. CCN1CCCC1CN(Cc1ccon1)CC1CCN(CCOC)CC1 (configuration not stated)  -0.525%
42. CC(NC(=O)N1CCNC(=O)CC1)c1c(F)cccc1Cl (configuration not stated)  -1.66%
43. CC(NCCCC#N)c1ccc(-c2ccncc2)cc1 (configuration not stated)  -1.93%
44. CCC(C)(COc1ncccc1Cl)NCC(=O)NCC(C)C (configuration not stated)  -2.86%
45. CCN1CCCC(O)(CNCc2ccncc2)C1 (configuration not stated)  -2.93%
46. COC(CNC(=O)C1CC1)c1ccc(C)s1 (configuration not stated)  -3.08%
47. Nc1nccc(C2CCCCN2Cc2cccc(F)c2)n1 (configuration not stated)  -4%
48. CC(C)C(=O)NC1CCCN(C(=O)c2cc3ccccc3cc2O)C1 (configuration not stated)  -4.14%
49. CN1C(=O)C2(CC(=O)Nc3c2cnn3C(C)(C)C)c2ccccc21 (configuration not stated)  -4.5%
50. CC(C)COC(C)C(=O)NCCNS(C)(=O)=O (configuration not stated)  -5.26%
51. Cn1ncc2c1CCCC2NCc1cnc(-c2ccccc2)nc1 (configuration not stated)  -5.43%
52. Cc1ccc2oc(CN3CCn4nc(CCC(=O)O)cc4C3)c(C)c2c1  -5.56%
53. CC(NCC1CCN(CCO)CC1)c1cccnc1 (configuration not stated)  -5.6%
54. CC1CCN(CCNC(=O)c2ccccc2N2CCOCC2)CC1  -6.05%
55. COc1ccc(C(=O)C2CCCN(Cc3cc(C)n[nH]3)C2)c(OC)c1 (configuration not stated)  -6.77%
56. CC(C(=O)N(C)C)N1CCc2onc(-c3cccc(F)c3)c2C1 (configuration not stated)  -6.93%
57. Cc1nccn1CCCNc1nccnc1C#N  -7.21%
58. Cc1nc(NC(=O)c2nn(-c3ccc(F)cc3C)cc2O)n[nH]1  -7.3%
59. CCC(O)CNC(=O)c1cc(COc2ccc(OC)cc2Cl)[nH]n1 (configuration not stated)  -8.09%
60. O=C(NCCOCC(F)(F)F)c1ccc(-c2ccco2)[nH]c1=O  -8.5%
61. COc1cccc([C@H]2CN(C(C)=O)[C@@H]3CCN(Cc4ccsc4)C[C@H]23)c1  -9.19%
62. CCOCCNC(=O)C(CCSC)NC(=O)c1ccc2ccccc2n1 (configuration not stated)  -9.95%
63. Cc1ncnc2c1CCN(Cc1ccccn1)CC2  -10.4%
64. Cc1ccc(NC2CCN(C(=O)CC3CCCO3)CC2)nn1 (configuration not stated)  -10.5%
65. CNc1c(NCc2ccco2)c(=O)c1=O  -10.6%
66. O=C(c1ccoc1)N(Cc1cccnc1)C1CC1  -13.2%
67. CCc1ncncc1C(=O)N1CCN(Cc2c(C)noc2C)CC1  -13.8%
68. O=C(CCn1ccc(=O)[nH]c1=O)N1CCC(OCc2cccnc2)CC1  -15.7%
69. O=C(Nc1ccc(N2CCCC2)nc1)N1CCc2sccc2C1  -16.6%
70. CC1(c2ccccc2)CCC(=O)N(CCCN2CCOCC2)C1 (configuration not stated)  -18.1%
71. COCC(C)NC(=O)c1nnn(-c2ccc(F)cc2)n1 (configuration not stated)  -20.6%
72. COc1cc(C)nc(N2CCN(C(=O)c3ccoc3C)CC2)n1  -21.8%
73. c1cc2c(cc1C1CCCN1Cc1nnnn1C1CC1)OCCO2 (configuration not stated)  -25.7%
74. O=c1cnc2ccccc2n1CCCn1cccn1  -26.4%
75. CN(C)c1cncc(C2CCCN2S(=O)(=O)c2cn(C)cn2)n1 (configuration not stated)  -27.1%
76. COc1cccc2c1OCC(C(=O)NCCc1nnc(N)s1)C2 (configuration not stated)  -33.4%
77. Cc1nc(CN2C(=O)CC[C@@H]3[C@H]2CCN3C(=O)c2ccccn2)cs1  -77.7%
78. CN(C)C[C@H]1OC[C@@H]2CCN(S(=O)(=O)c3ccc(F)cc3)C[C@@H]21  -85.7%
79. CN1C(=O)CC(c2ccccc2)C12CCN(c1ncc(F)cn1)CC2 (configuration not stated)  -108%
80. CC(C)COCc1cncc2c1CCN(C(=O)c1cscn1)C2  -108%
81. Cc1cc(C)nc(CCNc2nccc(CCC(F)(F)F)n2)n1  -114%
82. Cc1cccc(CN2C(=O)CO[C@@H]3CN(C4CCOCC4)C[C@H]32)c1  -146%
